The test system of data set [1] is caspase 3/7 activation in U87 cells. As to the kind of experiment: Caspase-Glo 3/7 assay in U87 cells. The data set is classed as cell-based, human. Particulars: doxorubicin 2 μM. The method in brief:
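U87 human glioblastoma cells were grown in DMEM with 10% FBS at 37 °C and 5% CO2, then seeded and cultured for 48 h before treatment. Doxorubicin 2 μM served as the apoptosis control, and signals were followed over time up to 48 h. For Caspase-Glo 3/7, plate and reagent were equilibrated to room temperature, then reagent was added to the wells. After 15 min at room temperature, luminescence was read.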

Another data set deals with U87 cells. As to the kind of experiment: RealTime-Glo Annexin V Apoptosis and Necrosis Assay in U87 cells. The data set is classed as cell-based, human. The following applies: doxorubicin 2 μM. The method in brief:
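U87 cells were kept in DMEM with 10% FBS at 37 °C and 5% CO2, seeded for 48 h, then exposed to doxorubicin 2 μM as the apoptosis control and followed up to 48 h. RealTime-Glo detection reagent was added to the live-cell medium. Annexin V binding was read by luminescence. Necrosis was read as fluorescence of a cell-impermeant DNA dye (ex 485/em 530 nm) after 60 min at 37 °C.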

Data set [2] has as its system U87 human glioblastoma cell line. As to the kind of experiment: PrestoBlue viability test on U87 cells with or without HNE. The following applies: 48 h. The data set is classed as cell-based. A digest of the protocol: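 U87 cells were seeded and cultured for 48 h, then switched to serum-free DMEM. Test compound (0–400 μM) and HNE 0.68 μM were added; where used, eglin C 10 μM was added before HNE. After 1 h, 10% serum was added and incubation continued for 24, 48 or 72 h. PrestoBlue reagent (1/10 volume) was added for 30 min at 37 °C, and fluorescence was read at ex 560/em 590 nm.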

*1 amine or outer side, *2 acyl side, *3 side chain or, on linkers, in order; H or OH if unused. Where a SMILES comes first, the peptide text is derived from it. The star is where a group is joined. X4 = CC(ON(C(C)(C)C)C(C)(C)C)c1ccc(O*)cc1; Suc = O=C(CCC(=O)[*:2])[*:1]

In the case of `COc1cccc2c1C(=O)c1c(O)c3c(c(O)c1C2=O)C[C@@](O)(C(=O)CO)C[C@@H]3O[C@H]1C[C@H](N)[C@H](O)[C@H](C)O1` [doxorubicin], the “caspase activity (positive control)” value in data set [1] is “increases between 24 and 48 h”. Also, in the data set with U87 cells, the “DNA+ labeling (positive control)” value is “increases regularly until 48 h”. For the same molecule, the “annexin V labeling (positive control)” value in the data set on U87 cells (timing similar to caspase (24 to 48 h)) was “highly AV+”. Moreover, the “U87 population still viable” value in data set [2] (doxorubicin 2 μM) turned out to be 50%.

In the case of `CC(NC(=O)CCC(=O)O)C(=O)NC(C)C(=O)N1CCCC1C(=O)NC(C(=O)Oc1ccc(C(C)ON(C(C)(C)C)C(C)(C)C)cc1)C(C)C` (stereo not drawn) [suc-AAPV-phenol-DBNO, Acid 4-((1-((1-(2-((1-(4-(1-((di-tert-butylamino)oxy)ethyl)phenoxy)-3-methyl-1-oxobutan-2-yl)carbamoyl)pyrrolidin-1-yl)-1-oxopropan-2-yl)amino)-1-oxopropan-2-yl)amino)-4-oxobutanoic Acid] (Suc-AAPV-X4; configuration not given here), the “effect on viability in the presence of HNE” value in data set [2] (U87 cells, prodrug 0–400 μM, HNE 0.68 μM) is recorded as “does not have any measurable effect”.

B1: eglin C: a potent HNE inhibitor (CIBA-GEIGY) (protein, UniProt P01051 1-70, looked up)
Eglin C: TEFGSELKSFPEVVGKTVDQAREYFTLHYPQYDVYFLPEGSPVTLDLRYNRVRVFYNPGTNVVNHVPHVG
Consider B1, for which the “rescue of U87 cells from prodrug + HNE cytotoxicity by elastase inhibitor” value in data set [2] (eglin C 10 μM added just before HNE 0.68 μM, four prodrugs) was “rescues the cells”.

Source of the values: publication PMC9289877 (Journal of Medicinal Chemistry, 2022).
